Measurements published in ChEMBL document CHEMBL1132620, “Piperazine imidazo[1,5-a]quinoxaline ureas as high-affinity GABAA ligands of dual functionality” (J Med Chem, 1999).
The source made the active and inactive calls. The calls are words filed in the database; no cut-off is given here.

Experiments:
[1] = molecular target: T1, GABA-A receptor; anion channel (Rattus norvegicus) (UniProt O09028+P15431+P18506+P18508+P19969+P20236+P23574+P23576+P28471+P28473+P30191+P62813+P63079+P63138+Q91ZM7+Q9ES14); assay: (§1) Displacement of [3H]flunitrazepam from GABA-A benzodiazepine receptor of rat cortical membranes; type: cell membranes; set-up: concentration or dose not given beside the values; conditions: Membrane, concentration not given here
How it was run: (§2)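 Rat membranes incubated 60 min at 4 °C with [3H]flunitrazepam, 50 µg membrane protein and graded test drug in 200 µL containing NaCl, 10 mM Hepes/Tris pH 7.4 and 1 mM MgCl2; bound ligand separated by rapid filtration on GF/B; mean affinity, SE ≤10% of mean.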

[2] = molecular target: GABA-A receptor; anion channel; assay: as §1; type: cell membranes, Membrane; how it was run: as §2
[3] = molecular target: T1, GABA-A receptor; anion channel (Rattus norvegicus); assay: Shift in [35S]TBPS binding to GABA-A Benzodiazepine receptor of rat brain membrane
[4] = molecular target: T2, GABA-A receptor; alpha-1/beta-2/gamma-2 (Homo sapiens) (UniProt P14867+P47870+P18507); assay: (§3) In vitro GABA-mediated chloride current in A293 cells expressing GABA-A benzodiazepine receptor alpha-1-beta-2-gamma-2 subunits at 5 uM; type: functional, cell-based; conditions: HEK293
Mus musculus [5] = species: Mus musculus; assay: Ability to antagonize the muscle relaxation effect in mice caused by a benzodiazepine full agonist, triazolam.; type: functional
How it was run: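 Muscle relaxation induced by triazolam; test compound and triazolam given separately, traction scored 30 min after dosing; ED50 for blocking the relaxant effect.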

Mus musculus [6] = assay: In vivo efficacy is evaluated by percent control of cerebellar GMP levels in (drug+stress) treated mice/mice under stress; type: functional; set-up: concentration or dose not given beside the values
How it was run: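 Male CF-1 mice given drug orally in vehicle 122 before electric footshock stress, controls given vehicle (1 mL/100 g); killed 30 min after treatment; cerebellum homogenized in 1% perchloric acid, iced 30 min, boiled 5 min, spun 17000g 20 min; supernatant cGMP by radioimmunoassay, expressed as % of stress control.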

Mus musculus [7] = assay: In vivo acute electroshock physical dependence activity in mice; Not active.; type: functional, organism-based
Rattus norvegicus [8] = assay: In vivo efficacy evaluated for ability to antagonize metrazole induced clonic convulsions in rat after ip injection; type: functional
Rattus norvegicus [9] = assay: Mean number of shocks produced by CDPZ in rats at a dose of 12 mg/kg was determined by vogel's punished licking assay; type: functional
How it was run: (§4)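 Vogel punished licking test in rats; number of shocks accepted recorded per dose group (n 6–10); each dose compared with the 0 mg/kg group of the same experiment by Wilcoxon rank sum test.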

Rattus norvegicus [10] = assay: Mean number of shocks produced by the compound in rats at a dose of 0 mg/kg was determined by vogel's punished licking assay; type: functional; how it was run: as §4
Rattus norvegicus [11] = assay: Mean number of shocks produced by the compound in rats at a dose of 0.3 mg/kg was determined by vogel's punished licking assay; type: functional; how it was run: as §4
Rattus norvegicus [12] = assay: Mean number of shocks produced by the compound in rats at a dose of 1 mg/kg was determined by vogel's punished licking assay; type: functional; how it was run: as §4
Rattus norvegicus [13] = assay: Mean number of shocks produced by the compound in rats at a dose of 10 mg/kg was determined by vogel's punished licking assay; type: functional; how it was run: as §4
Rattus norvegicus [14] = assay: Mean number of shocks produced by the compound in rats at a dose of 3 mg/kg was determined by vogel's punished licking assay; type: functional; how it was run: as §4
[15] = molecular target: T2, GABA-A receptor; alpha-1/beta-2/gamma-2 (Homo sapiens); assay: as §3; type: functional, cell-based; conditions: HEK293; remark: listed apart in the source
[16] = Area under the curve was determined for the compound after iv dose of 4.97 mg/kg in rats; type: ADME, organism-based; set-up: dose 4.97 mg/kg, route intravenous; conditions: rat, in vivo
[17] = Total plasma clearance was determined for the compound after iv dose of 4.97 mg/kg in rats; type: ADME, organism-based; set-up: dose 4.97 mg/kg, route intravenous; conditions: rat, read-out: Clp (converted)
[18] = Area under curve was determined for the compound after po dose of 5.03 mg/kg in rats; type: ADME, organism-based; set-up: dose 5.03 mg/kg, route oral; conditions: rat, in vivo
[19] = Maximum serum concentration was determined for the compound after po dose of 5.03 mg/kg in rats; type: ADME, organism-based; set-up: dose 5.03 mg/kg, route oral; conditions: rat
[20] = Oral bioavailability at a dose of 5.03 mg/kg in rats; type: ADME, organism-based; conditions: rat, in vivo
[21] = Time at which Cmax was reached was determined for the compound after po dose of 5.03 mg/kg in rats; type: ADME, organism-based; set-up: dose 5.03 mg/kg, route oral; conditions: rat, in vivo
How it was run: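 Male Sprague–Dawley rats dosed orally with compound in a solution formulation, n = 3–4 per compound; serum drug concentrations measured over time, lower limit of quantitation 50 ng/mL. Tmax reported as the range of observed values across animals.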

[22] = half-life after po dose of 5.03 mg/kg in rats; type: ADME, organism-based; set-up: dose 5.03 mg/kg, route oral; conditions: rat, in vivo
[23] = molecular target: GABA A receptor alpha-3/beta-2/gamma-2 (Homo sapiens) (UniProt P47870+P18507+P34903); assay: In vitro GABA-mediated chloride current in A293 cells expressing GABA-A benzodiazepine receptor alpha-3-beta-2-gamma-2 subunits at 5 uM; type: functional, cell-based; conditions: HEK293
[24] = Half-life after iv dose of 4.97 mg/kg in rats; type: ADME, organism-based; set-up: dose 4.97 mg/kg, route intravenous; conditions: rat, in vivo
[25] = molecular target: T1, GABA-A receptor; anion channel (Rattus norvegicus); conditions: Membrane
[26] = molecular target: T1, GABA-A receptor; anion channel (Rattus norvegicus); assay: Inhibition of [35S]TBPS binding to GABA-A Benzodiazepine receptor of rat brain membranes; type: cell membranes; conditions: Membrane

inhibition [1] [%]	Ki [2] [nM]	Shift [3]	Change in Cl- current [4]	Compound	ED50 (Mus musculus [5]) [mg/kg]	Control (Mus musculus [6]) [%]	Acute electroshock activity (Mus musculus [7])	ED50 (Rattus norvegicus [8]) [mg/kg]	Mean no. of shocks (Rattus norvegicus [9])	Mean no. of shocks (Rattus norvegicus [10])	Mean no. of shocks (Rattus norvegicus [11])	Mean no. of shocks (Rattus norvegicus [12])	Mean no. of shocks (Rattus norvegicus [13])	Mean no. of shocks (Rattus norvegicus [14])	other results
85	5.16	-0.97	-0.32	CC(C)N1[C@H](C)CN(C(=O)N2Cc3c(C(=O)OC(C)(C)C)ncn3-c3ccc(Cl)cc32)C[C@@H]1C	> 30	52	inactive	35.3	26	6.6	6.3	5.3	<3.4	5	Change in Cl- current [15]: 0.9
52	32.4	0.31	0.5	C[C@@H]1CN(C(=O)N2Cc3c(C(=O)OC(C)(C)C)ncn3-c3ccc(C(F)(F)F)cc32)C[C@H](C)N1	> 30	36	inactive	21	23	4.9	4.6	4.9	7.9	6.4	AUC [16]: 7470 ng·h/mL; clearance [17]: 12.2 mL/min/kg; AUC [18]: 6430 ng·h/mL; Cmax [19]: 1160 ng/mL; bioavailability [20]: 84%; Tmax [21]: 1 h; half-life [22]: 2.7 h; Change in Cl- current [23]: 0.1; half-life [24]: 2.4 h
–	–	–	0.04	CC(C)n1c(=O)c2c(-c3noc(C4CC4)n3)ncn2c2ccccc21 [PANADIPLON]	1.7	87	inactive	1.6	–	–	–	–	–	–	Shift [25]: 0.06
44	1.35	–	0	CC(C)(C)OC(=O)c1ncn2c1CN(C(=O)N1CCCCC1)c1ccccc1-2	4	91	inactive	> 50	–	–	–	–	–	–	Shift [26]: 0.08
